Source: PubChem BioAssay
This is a sample that favours compounds with a hit; in the whole collection about 2% have one here.
PKA-R1A activ: PKA-R1A complex activation. P00514+P68181. PKA-R1A dissociation, Cy5-IP20 fluorescence polarization; scaled: DMSO 0%, 113 µM cGMP 100%. activation, % at 11.4 µM. hit rate 0.083% among 340,000. AID 504707;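 active = percent activation above the mean of all tested compounds plus 3 SD, cut at about 19% in these data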;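 also: higher means more PKAc released from R1A so a rise in polarization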
CAL PDZ FP-1: blocks peptide binding to human CAL PDZ domain | purified CAL PDZ, TMR-peptide fluorescence polarization, 1 h | inhibition, % at 20 µM | hit rate 0.02% among 330,000;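 active = highest replicate inhibition of at least 40%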;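 also: plate controls were DMSO neutral control wells for no effect and unlabeled competitor peptide control wells for full effect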
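Material: tagged CAL PDZ protein CerCALP, purified; buffer or medium: sodium phosphate/NaCl buffer pH 7.4 with TCEP, IgG, Thesit; also added: fluorescent TMR peptide probe; schedule: 1 h incubation at room temperature before polarization reading; technique: fluorescence polarization from S- and P-plane intensities, G-factor corrected; control set: unlabelled peptide and DMSO controls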
PKA-R2B activ: PKA-R2B complex activation; P22694+P31323; PKA-R2B holoenzyme dissociation, Cy5-IP20 fluorescence polarization; R2B truncated from residue 108, S112A mutant; 0% DMSO only, 100% 113 µM cGMP; activation, % at 11.4 µM; hit rate 0.079% among 340,000;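 active = activation above a cutoff set at the mean over all compounds plus 3 SD, cut at about 18% in these data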;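 also: higher means more holoenzyme dissociation and a rise in polarization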
NTR1 agonist: agonists of human neurotensin receptor NTR1 | P30989 | NTR1-U2OS beta-arrestin-GFP spot imaging, agonist mode | activation, % at 20 µM | hit rate 0.17% among 330,000 | AID 493036;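 active = activation at or above 40% of the spot to cytoplasm intensity ratio, with at least 20 cells analyzed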;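 also: 0% = DMSO without peptide and 100% = 100 nM NTR1 peptide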
dFosB act: activators of mouse delta FosB homodimer; AID 493131; P13346; purified delta FosB, TAMRA-CDK5 oligo fluorescence polarization; percent of positive-control signal above neutral wells; hit rate 0.99% among 340,000; activation, % at 25 µM;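 active = mean activation above about 17%, with every replicate also reaching it, limit read from the data, passing the limit was not always enough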
Target sequence (P13346 whole entry, looked up): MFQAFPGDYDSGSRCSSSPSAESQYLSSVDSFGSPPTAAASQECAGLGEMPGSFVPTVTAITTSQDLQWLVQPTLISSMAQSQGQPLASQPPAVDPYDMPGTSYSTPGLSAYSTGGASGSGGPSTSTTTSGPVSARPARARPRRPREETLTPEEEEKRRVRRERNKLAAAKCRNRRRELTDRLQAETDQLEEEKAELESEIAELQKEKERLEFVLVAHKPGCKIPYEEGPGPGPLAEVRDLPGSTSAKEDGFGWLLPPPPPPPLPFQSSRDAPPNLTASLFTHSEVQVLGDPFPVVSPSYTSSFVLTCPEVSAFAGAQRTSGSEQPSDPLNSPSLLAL
CAL PDZ FP-2: blocks peptide binding to the human CAL PDZ domain. Q9HD26. purified CAL PDZ, TMR-peptide fluorescence polarization, 1 h. inhibition, % at 24.9 µM. hit rate 0.92% among 300,000. AID 602252;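 active = mean inhibition of at least 30% with at least half of replicates also reaching 30%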;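 also: 0% = DMSO neutral control and 100% = excess unlabeled competitor peptide PRC23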
* marks the source's active call; other numbers are inactive results; · = not tested or not shown; + = active, no number; ! = repeats disagree.

SMILES | PKA-R1A activ | CAL PDZ FP-1 | PKA-R2B activ | NTR1 agonist | dFosB act | CAL PDZ FP-2
CCN1C(=O)C(=O)N(Cc2ccc(OC)c(F)c2)C1=O | -4 | 0 | -1 | -1 | -6 | -4
CCOc1ccc(-c2nnn(CC(=O)Nc3cc(OC)ccc3OC)n2)cc1OCC | -1 | -1 | -6 | 0 | 3 | -1
O=C(NC(=S)Nc1nc2c(s1)CCCC2)c1ccc(C(=O)c2ccccc2)cc1 | -13 | 0 | -8 | 5 | 1 | -2
O=C(CN1C(=O)NC2(CCCC2)C1=O)Nc1nc(-c2ccc(F)cc2)cs1 | 5 | -2 | -17 | -1 | 0 | -5
CN1C=C/C(=C\c2cc[n+](C)c3ccccc23)c2ccccc21 | 5 | -2 | -5 | · | 38* | -3
Cc1ccc(-n2ncc(Cl)c2C(=O)NC2CC2)cc1 | -3 | -1 | 8 | 2 | 1 | 59*
COc1ccc(NC(=O)c2sc3ncn(CC(=O)N4CCN(c5ccccn5)CC4)c(=O)c3c2C)c(OC)c1 | 6 | -1 | -2 | 0 | 11 | -1
O=C(c1cc(Br)c(Br)s1)N1CCc2ccccc2C1 | -8 | -2 | -14 | 6 | -9 | ·
CCN(CC(=O)Nc1c(F)cccc1F)C(=O)CSCC(=O)Nc1cccc(C)c1 | 4 | 0 | 0 | 0 | -4 | 78*
COc1ccccc1NC(=O)Cn1cnc2c(cnn2-c2ccccc2)c1=O | 7 | -1 | -3 | -1 | -10 | 57*
O=C(Nc1ccc(N2CCCCCC2)cc1)c1cccc(S(=O)(=O)N2CCOCC2)c1 | 7 | 0 | -4 | 3 | 2 | 36*
CCOc1ccc(Cn2c(=O)sc3ccccc32)cc1OC | 3 | -2 | -9 | 1 | -10 | 66*
COc1ccc(CC(=O)N/N=C(\C)CC(=O)Nc2ccc3c(c2)OCCO3)cc1OC | 0 | -3 | 4 | 0 | 3 | 44*
CC(C)(C)N1C(=O)c2ccc(C(=O)Nc3ccc(-c4nc5ccccc5[nH]4)cc3)cc2C1=O | -2 | -2 | 7 | 2 | -2 | -4
COc1ccc(C(C)(C)C)cc1NC(=O)COC(=O)CN1C(=O)NC2(CCCCC2C)C1=O (centres undefined) | -7 | 0 | 2 | 5 | -9 | 52*
CC1=C(C#N)C(c2cn(-c3ccccc3)nc2-c2cccs2)C(C#N)=C(C)N1 | -5 | -1 | -15 | 3 | -1 | -2
COc1cccc(CC(=O)Nc2ccc3c(c2)OC2(CCCC2)O3)c1 | -3 | -1 | -5 | -1 | -6 | -6
Nc1nnnn1-c1cccc([N+](=O)[O-])c1 | -6 | -1 | -10 | · | -1 | 4
O=C(CCN1C(=O)/C(=C\c2ccccc2Cl)SC1=S)Nc1cccnc1 | -2 | -1 | 3 | 19 | -10 | 66*
O=C(COC(=O)c1ccc(Cl)nc1)Nc1ccc(N2CCCCC2)cc1 | -2 | · | 1 | 2 | -9 | 41*
O=S(=O)(Nc1ccc2cn[nH]c2c1)c1ccc(C(F)(F)F)cc1 | 2 | -1 | -2 | 2 | -4 | -1
CCN(CC(=O)Nc1c(F)cccc1F)C(=O)c1ccc(S(=O)(=O)N2CCC(C)CC2)cc1 | 0 | -1 | -6 | 3 | -8 | -2
CCOC(=O)CSc1nnc(-c2ccoc2C)n1-c1ccc(C)cc1 | -4 | 1 | -8 | -1 | 5 | 45*
COc1ccccc1N1CCN(CC(=O)Nc2cccc(F)c2)CC1 | 5 | 0 | -8 | -1 | 0 | -3
Cc1ccc(N2CC(c3nc4ccccc4n3C)CC2=O)cc1 (centres undefined) | 4 | -2 | -1 | 2 | -14 | 31*
SMILES | PKA-R1A activ | CAL PDZ FP-1 | PKA-R2B activ | NTR1 agonist | dFosB act | CAL PDZ FP-2
COc1ccc(C(=O)Nc2cccc(NC(=O)c3ccc(OC)c(OC)c3)n2)cc1OC | 2 | -5 | -3 | 1 | -28 | -7
NS(=O)(=O)c1cccc(NC(=O)CCN2C(=O)C3CCCCC3C2=O)c1 (centres undefined) | -10 | 0 | -7 | 0 | 5 | ·
O=C(O)c1ccccc1C=NN1CCCCCC1 | -4 | -2 | 5 | · | -3 | -5
CCN(CC)CCCNc1nc2cc(OC)c(OC)cc2c2nc(-c3cccnc3)nn12 | 8 | -3 | 8 | 0 | 245* | -14
CC(=O)Nc1ccc(C(=O)OCC(=O)NC(=O)NC2CCCCC2)cc1 | -1 | -1 | -13 | 0 | -10 | 86*
CC1CN(C(=O)COC(=O)c2cc(=O)[nH]c3ccccc23)CC(C)O1 (centres undefined) | 4 | · | 3 | · | · | ·
Cc1cc(=O)nc2c3ccccc3n(C(C)C(=O)Nc3c(F)c(F)c(F)c(F)c3F)n12 (centres undefined) | 10 | 6 | -6 | 0 | -11 | 82*
O=C(COC(=O)c1ccc(NC(=O)C2CC=CCC2C(=O)O)cc1)c1ccccc1 (centres undefined) | -4 | · | 7 | 2 | -5 | 67*
Nc1ncnc2c1C(c1ccccc1)c1c(ccc3ccccc13)O2 (centres undefined) | -1 | 62* | 2 | 37 | -12 | -5
Cc1cccc(NC(=O)Nc2ccc(Cl)cc2)n1 | -2 | -1 | 3 | 1 | -3 | 40*
O=C(/C=C/c1ccccc1)c1ccc(NC2=NCCCS2)cc1 | -5 | -1 | -16 | · | 4 | -3
CCOC(=O)c1ccc(NC(=S)NNC(=O)c2cc(-c3cccnc3)nc3ccccc23)cc1 | -6 | -2 | 1 | 1 | -8 | 49*
COc1cccc(NC(=O)CN(C)CC(=O)Nc2ccc(Br)cc2)c1 | -10 | -2 | -3 | 1 | -1 | 47*
CCc1ccccc1NC(=O)C1CCN(C(=O)N2CCOc3ccccc32)CC1 | 0 | -1 | 3 | -1 | -1 | -3
N#CNC(=Nc1cccc(Cl)c1)Oc1ccccc1 | 17 | 1 | 16 | 2 | -3 | -8
CC(C)N1CCc2c(sc(NC(=O)c3nc4ccccc4s3)c2C(N)=O)C1 | 4 | 0 | 10 | -1 | -29 | -2
CC(C)(C)CC(=O)N1CCN(Cc2ccc3c(c2)OCO3)CC1 | 4 | -2 | -11 | 0 | -6 | 38*
CC(CCc1ccccc1)NC(=O)COC(=O)c1ccc([N+](=O)[O-])cc1 (centres undefined) | -4 | -1 | -12 | -2 | 2 | 4
COc1ccc(C(=O)NCCS(=O)(=O)NCc2ccccc2)cc1 | 11 | -3 | 1 | -2 | -4 | -3
O=C(O)c1ccccc1CSc1nnnn1-c1ccccc1 | -4 | · | -3 | 1 | -3 | 81*
COc1ccc(S(=O)(=O)Nc2nccs2)cc1OC | 3 | -7 | -6 | 2 | 4 | 53*
NC(=S)N=Nc1ccc(O)cc1 | 5 | 0 | 6 | · | 1 | -1
